Source: PubChem (several laboratories)
TLR4 MyD88 comp = inhibitors of human TLR4-MyD88 binding; inhibition, % at 8.4 µM; AID 861; 0.18% of 200,000 active; HeLa CL3-4 TLR4/MyD88 BLA complementation, FRET ratio; O00206+Q99836; in the data active = inhibition above about 25%;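 note: 0% = vehicle and 100% = reference inhibitor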
MC4R antag cAMP = blocks human MC4R cAMP signaling; inhibition, % at 6.5 µM; MC4R-expressing cells, MTII-stimulated cAMP, LANCE TR-FRET; 0.48% of 360,000 active;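 active = inhibition above its plate's cutoff, the mean of tested wells on that plate plus 3 SD, cut at about 29% in these data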;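 note: 0% = Melanotan II alone and 100% = Melanotan II plus saturating MCL0020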
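Material – human MC4R-expressing U2OS cells · Repeats – no replicates · Detection – TR-FRET with Eu-cAMP and labeled anti-cAMP, 671 nm · Times – compound 30 min, challenge 1 h, detection 1 h · Compound – single nominal compound dose of 6.5 µM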
TLR9-MyD88 block = blocks human TLR9 binding to MyD88. Q9NR96+Q99836. CHO BLA complementation TLR9-MyD88, CCF4 FRET ratio. inhibition, % at 4.98 µM. 0.21% of 340,000 active;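 active = inhibition above the mean over all tested compounds plus 3 SD, cut at about 21% in these data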;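 note: 0% = DMSO only wells and 100% = clavulanate BLA inhibitor control wells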
MC4R ag barr = activates human MC4R beta-arrestin recruitment | activation, % at 8.9 µM | U2OS MC4R beta-arrestin complementation, luminescence; percent of melanotan II response, DMSO zero | P32245 | 0.98% of 360,000 active;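 active = activation above a per-plate cutoff, the mean activation of sample wells on that plate plus 3 SD, cut at about 8% in these data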
NTR1 agonist = activates human neurotensin receptor 1; 0.17% of 330,000 active; P30989; NTR1-U2OS beta-arrestin-GFP spot imaging, agonist mode; activation, % at 20 µM;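 active = activation at or above 40% of the spot to cytoplasm intensity ratio, with at least 20 cells analyzed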;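 note: 0% = DMSO without peptide and 100% = 100 nM NTR1 peptide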
NOD2-RIPK2 inh = blocks binding of human NOD2 to RIPK2. O43353. CHO BLA complementation NOD2-RIPK2, CCF4 ratio. inhibition, % at 4.98 µM. 0.38% of 360,000 active; in the data active = inhibition above about 21%;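 note: 0% = vehicle only and 100% = reference blocker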
TLR9-MyD88 cf = confirmation of human TLR9-MyD88 binding inhibitors | shares compounds with TLR9-MyD88 block | CHO TLR9/MyD88 BLA complementation, CCF4 FRET ratio | inhibition, % at 4.98 µM | 51% of 680 active | AID 540250;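 active = mean inhibition across three repeats above about 21% taken from the earlier screen, limit read from the data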;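 note: blue over green emission ratio reports constitutive TLR9 MyD88 association via BLA complementation; 0% = DMSO vehicle wells and 100% = clavulanate BLA inhibitor wells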
BLA nonselective = counter-screen for TLR9-MyD88 inhibitors: non-selective beta-lactamase inhibitors; shares compounds with TLR9-MyD88 block; CHO-BLA cells, CCF4 FRET ratio, BLA reporter; inhibition, % at 4.98 µM; 7% of 680 active;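 active = mean inhibition above a 50% cutoff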;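 note: counterscreen of TLR9-MyD88 hits on CMV-driven BLA in CHO-K1 cells; 0% = DMSO alone and 100% = clavulanate blocking BLA; higher means less blue over green ratio so more BLA blockade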
TLR9 CHO cytotox = counter-screen for TLR9-MyD88 inhibitors: cytotoxicity in CHO cells; shares compounds with TLR9-MyD88 block; luminescence; inhibition, % at 4.98 µM; 39% of 680 active; in the data active = inhibition above about 11%
An asterisk follows results filed as active. Hits are enriched below; roughly 1.9% of the tested compounds scored in any of these assays.

How did COc1ccc(NS(=O)(=O)c2cc3c(cc2C)N(C(C)=O)CCO3)c(OC)c1 do in these assays?
MC4R antag cAMP: 7; TLR9-MyD88 block: 1; MC4R ag barr: -2; NTR1 agonist: 1; NOD2-RIPK2 inh: 2

How did Cc1occc1C(=O)N/N=C/c1ccc(N(C)C)cc1 do in these assays?
MC4R antag cAMP: -15; TLR9-MyD88 block: 6; MC4R ag barr: 0; NTR1 agonist: 0; NOD2-RIPK2 inh: -10

Results for Cc1ccc(-c2cc(NC(=O)c3ccccc3)on2)cc1 ?
MC4R antag cAMP: 1; TLR9-MyD88 block: 24*; MC4R ag barr: 6; NTR1 agonist: 1; NOD2-RIPK2 inh: -6; TLR9-MyD88 cf: 2; BLA nonselective: 0; TLR9 CHO cytotox: -2

What do the screens show for `Nc1c(C(=O)Nc2nccs2)sc2nc(-c3cccs3)cc(C(F)(F)F)c12`?
TLR4 MyD88 comp: 24; MC4R antag cAMP: 4; TLR9-MyD88 block: 22*; MC4R ag barr: 5; NTR1 agonist: -2; NOD2-RIPK2 inh: 19; TLR9-MyD88 cf: 7; BLA nonselective: 12; TLR9 CHO cytotox: -4

How did CN(CC(=O)Nc1cccc2ccccc12)C(=O)c1ccc(F)cc1F do in these assays?
MC4R antag cAMP: -1; TLR9-MyD88 block: -10; MC4R ag barr: 1; NTR1 agonist: 1; NOD2-RIPK2 inh: -11

What do the screens show for `Cc1ccc(/C=N/NC(=O)CNC(=O)COc2ccccc2)cc1`?
TLR4 MyD88 comp: -2; MC4R antag cAMP: 4; TLR9-MyD88 block: 6; MC4R ag barr: 0; NTR1 agonist: 3; NOD2-RIPK2 inh: 2

What do the screens show for `CCc1ccc(OCC(=O)N/N=C(\C)c2ccc(OC(F)F)cc2)cc1`?
TLR4 MyD88 comp: 7; MC4R antag cAMP: 5; TLR9-MyD88 block: 21*; MC4R ag barr: 5; NTR1 agonist: 7; NOD2-RIPK2 inh: -8; TLR9-MyD88 cf: 1; BLA nonselective: 4; TLR9 CHO cytotox: 4

Results for N#Cc1cccc(NC(=O)COC(=O)CCc2nc3ccccc3c(=O)[nH]2)c1 ?
TLR4 MyD88 comp: -12; MC4R antag cAMP: 8; TLR9-MyD88 block: 21*; MC4R ag barr: 2; NTR1 agonist: -2; NOD2-RIPK2 inh: -6; TLR9-MyD88 cf: -1; BLA nonselective: 0; TLR9 CHO cytotox: -2

Results for Oc1ccccc1-c1nc(NCc2cccnc2)c2ccccc2n1 ?
MC4R antag cAMP: -2; TLR9-MyD88 block: -3; MC4R ag barr: -3; NTR1 agonist: 5; NOD2-RIPK2 inh: 3

What do the screens show for `CSc1ccc(/C=N/n2c(COc3ccccc3)n[nH]c2=S)cc1`?
MC4R antag cAMP: 3; TLR9-MyD88 block: 22*; MC4R ag barr: 0; NTR1 agonist: 2; NOD2-RIPK2 inh: -2; TLR9-MyD88 cf: -1; BLA nonselective: 1; TLR9 CHO cytotox: 6

How did N#CC1=C(N)OC2=C(CC/C2=C\c2ccccc2Cl)C1c1ccccc1Cl (stereo not drawn) do in these assays?
TLR4 MyD88 comp: 2; MC4R antag cAMP: 13; TLR9-MyD88 block: 32*; MC4R ag barr: -1; NTR1 agonist: 6; NOD2-RIPK2 inh: 11; TLR9-MyD88 cf: 7; BLA nonselective: 7; TLR9 CHO cytotox: 2

Results for Cc1ccc(S(=O)(=O)N2C[C@H]3C(=O)C[C@@H](c4ccccc4)N(S(=O)(=O)c4ccc(C)cc4)[C@H]3C[C@H]2c2cccc(C)c2)cc1 ?
NOD2-RIPK2 inh: 7
